Source: ChEMBL document CHEMBL2346574, “Evaluation of (Z)-2-((1-benzyl-1H-indol-3-yl)methylene)-quinuclidin-3-one analogues as novel, high affinity ligands for CB1 and CB2 cannabinoid receptors” (Bioorg Med Chem Lett, 2013)

Key:
Cannabinoid receptor 1 = Cannabinoid receptor 1 (Mus musculus, UniProt P47746); assay: Displacement of [3H]CP 55940 from CB1 receptor in mouse whole brain membrane homogenates after 90 mins by liquid scintillation counting; assay type: cell membranes
Method in brief: (§1)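 Competition binding with 0.2 nM [3H]CP-55,940 and 5 mM MgCl2, in triplicate per concentration, using 50 mM Tris with 0.05% BSA and 0.1% ethanol/0.1% DMSO. CB1 used mouse whole-brain membranes and CB2 used CHO-hCB2 membranes. […] GF/B filtration, ice-cold washes, scintillation counting. Specific binding taken as percent of no-competitor.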

Cannabinoid receptor 2 = Cannabinoid receptor 2 (Homo sapiens, UniProt P34972); assay: Displacement of [3H]CP 55940 from human CB2 receptor expressed in CHO cells after 90 mins by liquid scintillation counting; assay type: cell-based; method in brief: as §1
Cannabinoid receptor 2, sequence (P34972 whole entry): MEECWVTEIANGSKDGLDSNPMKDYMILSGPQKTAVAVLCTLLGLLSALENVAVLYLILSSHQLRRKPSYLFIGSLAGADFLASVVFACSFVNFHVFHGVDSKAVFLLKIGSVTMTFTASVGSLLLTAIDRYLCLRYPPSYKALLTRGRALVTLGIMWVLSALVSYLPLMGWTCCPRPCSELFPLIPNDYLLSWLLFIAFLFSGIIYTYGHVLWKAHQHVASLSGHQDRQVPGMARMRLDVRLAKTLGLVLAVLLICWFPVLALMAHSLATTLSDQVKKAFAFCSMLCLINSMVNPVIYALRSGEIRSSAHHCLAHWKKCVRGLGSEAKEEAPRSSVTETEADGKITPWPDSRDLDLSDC

[1] = Selectivity ratio of Ki for CB1 receptor in mouse whole brain membrane homogenates to Ki for human CB2 receptor; assay type: cell membranes

Cannabinoid receptor 1, sequence (P47746 whole entry): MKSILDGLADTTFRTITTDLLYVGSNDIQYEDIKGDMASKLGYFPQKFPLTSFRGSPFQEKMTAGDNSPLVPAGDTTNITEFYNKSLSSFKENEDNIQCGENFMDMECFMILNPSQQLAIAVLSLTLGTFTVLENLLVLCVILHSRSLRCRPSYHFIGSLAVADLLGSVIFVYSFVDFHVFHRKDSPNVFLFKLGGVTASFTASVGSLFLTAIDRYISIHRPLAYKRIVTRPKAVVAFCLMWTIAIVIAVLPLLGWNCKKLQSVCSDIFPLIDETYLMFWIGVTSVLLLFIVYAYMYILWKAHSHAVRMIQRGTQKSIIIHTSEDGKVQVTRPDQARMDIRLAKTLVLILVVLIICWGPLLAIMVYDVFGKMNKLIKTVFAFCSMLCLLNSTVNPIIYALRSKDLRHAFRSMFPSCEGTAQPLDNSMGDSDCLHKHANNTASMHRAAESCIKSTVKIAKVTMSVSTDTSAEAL

Q: For O/N=C1/C(=C/c2cn(Cc3ccc(Cl)cc3)c3ccccc23)N2CCC1CC2, which Ki (Cannabinoid receptor 1) is on record?
A: 95.7 nM

Q: For COC(=O)c1ccc(Cn2cc(/C=C3/C(=O)C4CCN3CC4)c3ccccc32)cc1, which Ki (Cannabinoid receptor 1) is on record?
A: 953 nM

Q: What about the Ki (Cannabinoid receptor 2) of the same compound?
A: 588 nM

Q: For OC1/C(=C/c2cn(Cc3ccc(Cl)cc3)c3ccccc23)N2CCC1CC2 (racemic), which Ki (Cannabinoid receptor 1) is on record?
A: 85.3 nM

Q: Which Ratio Ki [1] does the source give for COC(=O)c1ccc2c(/C=C3/C(=O)C4CCN3CC4)cn(Cc3ccccc3)c2c1 here?
A: 34

Q: And the Ki (Cannabinoid receptor 1)?
A: 85.7 nM

Q: What about the Ki (Cannabinoid receptor 2) of the same compound?
A: 2.5 nM

Q: For O/N=C1/C(=C/c2cn(Cc3ccccc3)c3ccccc23)N2CCC1CC2, which Ki (Cannabinoid receptor 1) is on record?
A: 357 nM

Q: And the Ki (Cannabinoid receptor 2)?
A: 68.6 nM

Q: What does the source list for N#Cc1ccc(Cn2cc(/C=C3/C(=O)C4CCN3CC4)c3ccccc32)cc1?
A: Ki (Cannabinoid receptor 1): 55.3 nM; Ki (Cannabinoid receptor 2): 114 nM

Q: With O=C1/C(=C/c2cn(Cc3ccc(F)cc3)c3ccccc23)N2CCC1CC2 as the compound, how does the Ki (Cannabinoid receptor 1) read?
A: 9.23 nM

Q: What about the Ki (Cannabinoid receptor 2) of the same compound?
A: 1.33 nM

Q: With O=C1/C(=C/c2cn(Cc3ccccc3Br)c3ccccc23)N2CCC1CC2 as the compound, how does the Ki (Cannabinoid receptor 1) read?
A: 629 nM

Q: What about the Ki (Cannabinoid receptor 2) of the same compound?
A: 333 nM

Q: Which Ki (Cannabinoid receptor 1) does the source give for OC1/C(=C/c2cn(Cc3ccccc3)c3ccccc23)N2CCC1CC2 (racemic) here?
A: 540 nM

Q: What about the Ki (Cannabinoid receptor 2) of the same compound?
A: 55.3 nM

Q: For O=C1/C(=C/c2cn(Cc3ccc(Cl)cc3)c3ccccc23)N2CCC1CC2, which Ki (Cannabinoid receptor 1) is on record?
A: 31.7 nM

Q: What about the Ki (Cannabinoid receptor 2) of the same compound?
A: 20.3 nM

Q: Which results are given for O=C1/C(=C/c2cn(Cc3ccccc3)c3ccccc23)N2CCC1CC2?
A: Ki (Cannabinoid receptor 1): 135 nM; Ki (Cannabinoid receptor 2): 11.7 nM
